The IC50 is the point on the concentration scale where inhibition reaches its midpoint.

What all share (assay type): functional, cell-based
One test relates to THP-1. Kind of test: Cytotoxicity against THP1 cells by MTT assay. The essentials:
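THP-1 cells (RPMI 1640 with 10% FCS, 37 °C, 5% CO2) were exposed to lipolanthionine peptides plus Pam3Cys-SK4-OH (50 nM) for 5 h. After part of the supernatant was removed for ELISA, MTT (1 mg/mL) was added for 4 h. Formazan was dissolved in 10% SDS in 10 mM HCl. A570 was read relative to untreated control cells.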

Test [1] deals with T1, Toll-like receptor 2 (Homo sapiens, UniProt O60603). The test can be described thus: Inhibition of TLR2-mediated IL-8 secretion in THP-1 cells. A digest of the protocol:
(§1)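 THP-1 cells, 4 × 10⁴ per well in RPMI 1640/10% FCS, were preincubated with peptides (0.78–25 µM, from 10 mM DMSO stocks) for 10 min at 37 °C. Pam3Cys-SK4-OH (50 nM) was then added for 5 h at 37 °C. IL-8 in cell-free supernatants was measured by matched-pair ELISA against DMSO-matched agonist controls. Triplicates, SD shown.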

Test [2] deals with T1, Toll-like receptor 2. Kind of test: Inhibition of TLR2 agonist Pam3Cys-Ser-(Lys)4-OH-mediated IL8 secretion in THP1 cells at 25 uM. The settings on record: THP-1. The essentials: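 THP-1 cells, 4 × 10⁴ per well, were preincubated for 10 min at 37 °C with peptide at a single 25 µM concentration (from 10 mM DMSO stock), with or without Pam3Cys-SK4-OH (50 nM), then incubated 5 h at 37 °C. IL-8 was measured by ELISA in cell-free supernatants and expressed relative to agonist plus equal-solvent control. Triplicates, SD.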

The target of test [3] is T1, Toll-like receptor 2. The test can be described thus: Inhibition of TLR2 agonist Pam3Cys-Ser-(Lys)4-OH-mediated IL8 secretion in THP1 cells. To be noted: for Activity: THP-1. Also on record: scale not given: the % may be the effect or the level left. A digest of the protocol:
as §1

The structures appear in SMILES notation. The source made the active and inactive calls. The calls are words filed in the database; no cut-off is given here. Residues, ends and D or L forms follow the SMILES beside them. *: point of attachment. X5 = CCCCCCCCCCCCCCCCCCCC(=O)N[C@@H](C*)C(=O)NCCCCCCCCCCCCCCCC; X2 = CCCCCCCCCCCCCCCCCC(=O)N[C@@H](C*)C(=O)NCCCCCCCCCCCCCCCC; X6 = CCCCCCCCCCCCCC(=O)N[C@@H](C*)C(=O)NCCCCCCCCCCCC; X3 = CCCCCCCCCCCCCC(=O)N[C@@H](C*)C(=O)NCCCCCCCCCC; X4 = CCCCCCCCCCCCCC(=O)N[C@@H](C*)C(=O)NCCCCCCCC; X7 = CCCCCCCCCCCCCC(=O)N[C@@H](C*)C(=O)NCCCCCC; Arachidoyl = CCCCCCCCCCCCCCCCCCCC(=O)*; Stearoyl = CCCCCCCCCCCCCCCCCC(=O)*; Myristoyl = CCCCCCCCCCCCCC(=O)*

T1 sequence (O60603 whole entry): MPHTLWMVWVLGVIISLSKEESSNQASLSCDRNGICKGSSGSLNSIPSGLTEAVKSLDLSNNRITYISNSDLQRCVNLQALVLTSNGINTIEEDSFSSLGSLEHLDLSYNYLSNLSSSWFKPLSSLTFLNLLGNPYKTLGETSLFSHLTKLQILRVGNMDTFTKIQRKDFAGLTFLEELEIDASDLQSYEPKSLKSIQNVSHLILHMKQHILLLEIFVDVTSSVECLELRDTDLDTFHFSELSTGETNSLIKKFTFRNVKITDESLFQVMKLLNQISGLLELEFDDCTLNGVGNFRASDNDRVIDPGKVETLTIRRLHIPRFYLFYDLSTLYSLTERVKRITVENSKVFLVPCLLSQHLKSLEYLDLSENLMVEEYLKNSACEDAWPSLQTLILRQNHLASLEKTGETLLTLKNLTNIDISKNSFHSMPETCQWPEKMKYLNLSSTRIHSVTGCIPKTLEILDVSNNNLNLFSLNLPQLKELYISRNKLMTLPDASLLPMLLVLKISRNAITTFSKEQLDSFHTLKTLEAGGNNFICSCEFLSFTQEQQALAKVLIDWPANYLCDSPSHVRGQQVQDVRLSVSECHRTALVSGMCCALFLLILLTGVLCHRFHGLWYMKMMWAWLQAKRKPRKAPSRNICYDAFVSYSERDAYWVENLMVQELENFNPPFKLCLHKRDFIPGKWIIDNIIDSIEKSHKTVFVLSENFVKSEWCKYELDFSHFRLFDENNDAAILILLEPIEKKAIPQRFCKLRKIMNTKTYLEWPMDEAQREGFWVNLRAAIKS

For `CCCCCCCCCCCCCC(=O)N[C@@H](CSC[C@H](NC(=O)CCCCCCCCCCCCC)C(=O)N[C@@H](CO)C(=O)N[C@@H](CCCCN)C(=O)N[C@@H](CCCCN)C(=O)N[C@@H](CCCCN)C(=O)N[C@@H](CCCCN)C(N)=O)C(=O)NCCCCCCCC` (Myristoyl-C(X4)SKKKK-NH2), the result in the test with THP-1 was inactive. In addition, on Toll-like receptor 2 [1], the result was Active.
For `CCCCCCCCCCCCCCCCNC(=O)[C@H](C[S+]([O-])C[C@H](NC(=O)CCCCCCCCCCCCCCC)C(=O)N[C@@H](CO)C(=O)N[C@@H](CCCCN)C(=O)N[C@@H](CCCCN)C(=O)N[C@@H](CCCCN)C(=O)N[C@@H](CCCCN)C(N)=O)NC(=O)CCCCCCCCCCCCCCC` (some centres undefined), in that order: “inactive” and “Active”.
For `CCCCCCCCCCCCCCCCNC(=O)[C@H](CSC[C@H](NC(=O)CCCCC)C(=O)N[C@@H](CO)C(=O)N[C@@H](CCCCN)C(=O)N[C@@H](CCCCN)C(=O)N[C@@H](CCCCN)C(=O)N[C@@H](CCCCN)C(N)=O)NC(=O)CCCCC`, in that order: “inactive” and “Active”.
Turning to `CCCCCCCCCCCCCCCCNC(=O)[C@H](CSC[C@H](NC(=O)CCCCCCCCCCC)C(=O)N[C@@H](CO)C(=O)N[C@@H](CCCCN)C(=O)N[C@@H](CCCCN)C(=O)N[C@@H](CCCCN)C(=O)N[C@@H](CCCCN)C(N)=O)NC(=O)CCCCCCCCCCC`, the result in the test with THP-1 was inactive. In addition, the outcome at Toll-like receptor 2 [1] and at Toll-like receptor 2 [2] was Active.
Turning to `CCCCCCCCCCCCCCCCCC(=O)N[C@@H](CSC[C@H](NC(=O)CCCCCCCCCCCCCCCCC)C(=O)N[C@@H](CO)C(=O)N[C@@H](CCCCN)C(=O)N[C@@H](CCCCN)C(=O)N[C@@H](CCCCN)C(=O)N[C@@H](CCCCN)C(N)=O)C(=O)NCCCCCCCCCCCCCCCC` (Stearoyl-C(X2)SKKKK-NH2), the result in the test on THP-1 was inactive. At Toll-like receptor 2 [1], the result was Active.
For `CCCCCCCCCCCCCC(=O)N[C@@H](CSC[C@H](NC(=O)CCCCCCCCCCCCC)C(=O)N[C@@H](CO)C(=O)N[C@@H](CCCCN)C(=O)N[C@@H](CCCCN)C(=O)N[C@@H](CCCCN)C(=O)N[C@@H](CCCCN)C(N)=O)C(=O)NCCCCCCCCCCCC` (Myristoyl-C(X6)SKKKK-NH2), in that order: “inactive” and “Active”.
Regarding `CCCCCCCCCCCCCCCCCCNC(=O)[C@H](CSC[C@H](NC(=O)CCCCCCCCCCCCC)C(=O)N[C@@H](CO)C(=O)N[C@@H](CCCCN)C(=O)N[C@@H](CCCCN)C(=O)N[C@@H](CCCCN)C(=O)N[C@@H](CCCCN)C(N)=O)NC(=O)CCCCCCCCCCCCC`, the outcome in the test with THP-1 was inactive. Further, the outcome at Toll-like receptor 2 [1] was Active.
The like results for `CCCCCCCCCCCCCCCCNC(=O)[C@H](CS(=O)(=O)C[C@H](NC(=O)CCCCCCCCCCCCCCC)C(=O)N[C@@H](CO)C(=O)N[C@@H](CCCCN)C(=O)N[C@@H](CCCCN)C(=O)N[C@@H](CCCCN)C(=O)N[C@@H](CCCCN)C(N)=O)NC(=O)CCCCCCCCCCCCCCC` were, in that order, “inactive” and “Active”.
Consider `CCCCCCCCCCCCCCCCCCCC(=O)N[C@@H](CSC[C@H](NC(=O)CCCCCCCCCCCCCCCCCCC)C(=O)N[C@@H](CO)C(=O)N[C@@H](CCCCN)C(=O)N[C@@H](CCCCN)C(=O)N[C@@H](CCCCN)C(=O)N[C@@H](CCCCN)C(N)=O)C(=O)NCCCCCCCCCCCCCCCC` (Arachidoyl-C(X5)SKKKK-NH2), for which, in the test with THP-1, the result was inactive. In addition, the outcome at Toll-like receptor 2 [1] was Active.
For `CCCCCCCCCCCCCC(=O)N[C@@H](CSC[C@H](NC(=O)CCCCCCCCCCCCC)C(=O)N[C@@H](CO)C(=O)N[C@@H](CCCCN)C(=O)N[C@@H](CCCCN)C(=O)N[C@@H](CCCCN)C(=O)N[C@@H](CCCCN)C(N)=O)C(=O)NCCCCCCCCCC` (Myristoyl-C(X3)SKKKK-NH2), the outcome in the test with THP-1 was inactive. Further, at Toll-like receptor 2 [1], the result was Active.
Consider `CCCCCCCCCCCCCC(=O)N[C@H](CSC[C@@H](NC(=O)CCCCCCCCCCCCC)C(=O)N[C@@H](CO)C(=O)N[C@@H](CCCCN)C(=O)N[C@@H](CCCCN)C(=O)N[C@@H](CCCCN)C(=O)N[C@@H](CCCCN)C(N)=O)C(=O)O`, for which the result with THP-1 and at Toll-like receptor 2 [3] was inactive. Besides, the outcome at Toll-like receptor 2 [1] was Active.
For `CCCCCCCCCCCCCCNC(=O)[C@H](CSC[C@H](NC(=O)CCCCCCCCCCCCC)C(=O)N[C@@H](CO)C(=O)N[C@@H](CCCCN)C(=O)N[C@@H](CCCCN)C(=O)N[C@@H](CCCCN)C(=O)N[C@@H](CCCCN)C(N)=O)NC(=O)CCCCCCCCCCCCC`, the outcome in the test with THP-1 was inactive. The outcome at Toll-like receptor 2 [1] was Active.
Regarding `CCCCCCCCCCCCCC(=O)N[C@@H](CSC[C@@H](NC(=O)CCCCCCCCCCCCC)C(=O)N[C@@H](CO)C(=O)N[C@@H](CCCCN)C(=O)N[C@@H](CCCCN)C(=O)N[C@@H](CCCCN)C(=O)N[C@@H](CCCCN)C(N)=O)C(=O)O`, the outcome with THP-1 and at Toll-like receptor 2 [3] was inactive. For the same compound, the outcome at Toll-like receptor 2 [1] was Active.
In the case of `CCCCCCCCCCCCCC(=O)N[C@@H](CSC[C@H](NC(=O)CCCCCCCCCCCCC)C(=O)N[C@@H](CO)C(=O)N[C@@H](CCCCN)C(=O)N[C@@H](CCCCN)C(=O)N[C@@H](CCCCN)C(=O)N[C@@H](CCCCN)C(N)=O)C(=O)NCCCCCC` (Myristoyl-C(X7)SKKKK-NH2), in the test on THP-1, the result was inactive.
For the compound `CCCCCCCCCCCCCCCCNC(=O)[C@H](CSC[C@H](NC(=O)CCCCCCCCCCCCCCC)C(=O)N[C@@H](CO)C(=O)N[C@@H](CCCCN)C(=O)N[C@@H](CCCCN)C(=O)N[C@@H](CCCCN)C(=O)N[C@@H](CCCCN)C(N)=O)NC(=O)CCCCCCCCCCCCCCC`, the result with THP-1 was inactive. Further, the result on Toll-like receptor 2 [1] and at Toll-like receptor 2 [2] was Active.
On to `CCCCCCCCCCCCCC(=O)N[C@@H](CSC[C@H](NC(=O)CCCCCCCCCCCCC)C(=O)N[C@@H](CO)C(=O)N[C@@H](CCCCN)C(=O)N[C@@H](CCCCN)C(=O)N[C@@H](CCCCN)C(=O)N[C@@H](CCCCN)C(N)=O)C(=O)O`, for which the outcome in the test with THP-1 and on Toll-like receptor 2 [3] was inactive. Further, on Toll-like receptor 2 [1], the result was Active.
Consider `CCCCCCCCCCCCCCCCNC(=O)[C@H](CSC[C@H](NC(=O)CCCCCCCCCCCCC)C(=O)N[C@@H](CO)C(=O)N[C@@H](CCCCN)C(=O)N[C@@H](CCCCN)C(=O)N[C@@H](CCCCN)C(=O)N[C@@H](CCCCN)C(N)=O)NC(=O)CCCCCCCCCCCCC`, for which the outcome with THP-1 was inactive. The result at Toll-like receptor 2 [1] and on Toll-like receptor 2 [2] was Active.
For the compound `CCCCCCCCCCCCCC(=O)N[C@@H](CSC[C@@H](NC(=O)CCCCCCCCCCCCC)C(=O)O)C(=O)N[C@@H](CO)C(=O)N[C@@H](CCCCN)C(=O)N[C@@H](CCCCN)C(=O)N[C@@H](CCCCN)C(=O)N[C@@H](CCCCN)C(N)=O`, the result in the test on THP-1 and on Toll-like receptor 2 [3] was inactive. Further, the outcome on Toll-like receptor 2 [1] was Active.
With `CCCCCCCCCCCCCCCCNC(=O)[C@H](CSC[C@@H](NC(=O)CCCCCCCCCCCCC)C(=O)N[C@@H](CO)C(=O)N[C@@H](CCCCN)C(=O)N[C@@H](CCCCN)C(=O)N[C@@H](CCCCN)C(=O)N[C@@H](CCCCN)C(N)=O)NC(=O)CCCCCCCCCCCCC`, in the test on THP-1, the result was inactive. Besides, the result on Toll-like receptor 2 [1] was Active.
For `CCCCCCCCCCCCCCCCNC(=O)[C@H](CSC[C@H](NC(=O)CCCCCCCCC)C(=O)N[C@@H](CO)C(=O)N[C@@H](CCCCN)C(=O)N[C@@H](CCCCN)C(=O)N[C@@H](CCCCN)C(=O)N[C@@H](CCCCN)C(N)=O)NC(=O)CCCCCCCCC`, in that order: “inactive” and “Active”.
For `CCCCCCCCCCCCCCCCNC(=O)[C@@H](CSC[C@H](NC(=O)CCCCCCCCCCCCC)C(=O)N[C@@H](CO)C(=O)N[C@@H](CCCCN)C(=O)N[C@@H](CCCCN)C(=O)N[C@@H](CCCCN)C(=O)N[C@@H](CCCCN)C(N)=O)NC(=O)CCCCCCCCCCCCC`, in that order: “inactive” and “Active”.
In the case of `CCCCCCCCCCCCCCCCNC(=O)[C@@H](CSC[C@@H](NC(=O)CCCCCCCCCCCCC)C(=O)N[C@@H](CO)C(=O)N[C@@H](CCCCN)C(=O)N[C@@H](CCCCN)C(=O)N[C@@H](CCCCN)C(=O)N[C@@H](CCCCN)C(N)=O)NC(=O)CCCCCCCCCCCCC`, in the test with THP-1, the outcome was inactive. The outcome at Toll-like receptor 2 [1] was Active.
At Toll-like receptor 2 [3], `CCCCCCCCCCCCCCCC(=O)O` [PALMITIC ACID] had an IC50 of 5 µM and an Activity of 68%.
As to `CCCCCCCCCCCCCCCCNC(=O)[C@H](CSC[C@H](NC(=O)CCCCCCC)C(=O)N[C@@H](CO)C(=O)N[C@@H](CCCCN)C(=O)N[C@@H](CCCCN)C(=O)N[C@@H](CCCCN)C(=O)N[C@@H](CCCCN)C(N)=O)NC(=O)CCCCCCC`, the result in the test on THP-1 was inactive. Moreover, the outcome on Toll-like receptor 2 [1] was Active.
